Only some compounds are listed: those with a hit (about 9.8% of all), similar ones and a draw of the others.
Rad51 HR inh – blocks human Rad51 in homologous recombination; hRad51 DNA strand exchange, fluorescence dequenching; inhibition, % at 10 µM; 200,000 compounds, 0.085% hits; AID 1385;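 active = inhibition above 40% at the single screening dose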;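 also: 0% = DMSO control wells and 100% = blanks with heterologous ssDNA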
Target sequence (Q06609 whole entry, looked up): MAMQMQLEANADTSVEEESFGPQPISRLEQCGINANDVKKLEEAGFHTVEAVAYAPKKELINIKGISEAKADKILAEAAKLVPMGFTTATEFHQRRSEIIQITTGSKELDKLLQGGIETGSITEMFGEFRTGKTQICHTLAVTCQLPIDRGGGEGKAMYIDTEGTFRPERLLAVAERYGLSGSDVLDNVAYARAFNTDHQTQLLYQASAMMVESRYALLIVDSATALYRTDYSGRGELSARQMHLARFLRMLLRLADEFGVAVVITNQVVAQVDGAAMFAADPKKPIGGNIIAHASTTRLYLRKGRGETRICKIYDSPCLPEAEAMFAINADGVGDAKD
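Test system: preformed human Rad51 ssDNA filaments. Compound dosing: single dose, 10 µM final compound. Incubation: filaments 15 min 37 °C, then compound 30 min. Technique: FRET fluorescence dequenching, excitation 485 nm, emission 520 nm. Read-out basis: percent inhibition from fluorescence, normalised to plate control and blank means. Benchmarks: plate controls and plate blanks.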
WT yeast gro inh – growth inhibition of WT yeast, mitochondrial fusion screen; mitochondrial fusion phenotypic screen, WT strain; inhibition, % at 10 µM; 190,000 compounds, 2.1% hits; in the data active = inhibition above about 58%; tested in S. cerevisiae
Calpain2 inh – calpain II (pig) inhibition; purified calpain II, fluorogenic peptide substrate, 30 min; inhibition, % at 16 µM; 220,000 compounds, 0.37% hits; AID 1236;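 active = inhibition above about 50%, limit read from the data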
Lmaj promast – reduces viability of Leishmania major promastigotes. resazurin fluorescence viability. inhibition, % at 10 µM. 200,000 compounds, 9% hits; in the data active = inhibition above about 50%;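 also: promastigotes grown with compound for 44 hours at 28 °C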
PMI act – phosphomannose isomerase (human) activation; P34949; purified human PMI, coupled resazurin fluorescence, 20 min; hits give high values; 1 = vehicle control, 0 substrate-free wells; activation factor at 20 µM; 190,000 compounds, 0.005% hits; AID 1214;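 active = activation factor of 2 or more at 20 µM, relative to plate controls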
PMI act hi M6P – PMI (human) activation, high substrate | coupled PMI enzyme assay, resazurin fluorescence, 20 min; hits give high values; 1 = untreated enzyme, 0 = substrate-free blank | activation factor at 20 µM | 190,000 compounds, 0.34% hits | AID 1216;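 active = activation factor of 2 or more at 20 µM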
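Material: human phosphomannose isomerase with PGI, G6PDH, diaphorase coupling enzymes; amount: PMI at 15 ng/mL final; also added: Mannose-6-phosphate 1.0 mM (near-saturating) plus 0.22 mM NADP+; incubation: enzyme reaction with compound 20 min at room temperature; signal: resorufin fluorescence (Ex 544/Em 590 nm) from resazurin via diaphorase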
* marks the source's active call; other numbers are inactive results.

For COc1ccc(S(=O)(=O)N2CC(O)C[C@H]2C(=O)OCC(=O)N2CCCCCC2)cc1 (stereo partly drawn) the results were Rad51 HR inh 0, WT yeast gro inh 3, Calpain2 inh 17, Lmaj promast -3, PMI act 1 and PMI act hi M6P 1.
Screening COc1ccc(OC)c(-n2c(-c3ccc(O)cc3O)n[nH]c2=S)c1 returned Rad51 HR inh 8 and Calpain2 inh 1.
Screening COc1ccc(C(=O)NCc2ccccc2)cc1S(=O)(=O)N1CCCc2ccccc21 returned WT yeast gro inh 4, Calpain2 inh 15, Lmaj promast 61*, PMI act 1 and PMI act hi M6P 1.
Screening O=[N+]([O-])c1cccc(N/N=C/c2cccc(O)c2O)c1 returned Rad51 HR inh -15, WT yeast gro inh 62*, Calpain2 inh -94, Lmaj promast 90*, PMI act 0.7 and PMI act hi M6P 0.6.
For O=C(c1cc2ccccc2o1)N(C1CC1)C1(C(=O)Nc2ccccc2)CCCC1 the results were Rad51 HR inh 8, WT yeast gro inh 72*, Calpain2 inh -6, Lmaj promast 39, PMI act 0.9 and PMI act hi M6P 0.9.
Screening COC(=O)N=Nc1c(O)n(Cc2ccccc2)c2ccccc12 returned Calpain2 inh 18.
COc1ccc(C(=O)Nc2oc(-c3ccccc3)c(-c3ccccc3)c2C#N)cc1 was read as Rad51 HR inh -3, WT yeast gro inh 13, Calpain2 inh -149, Lmaj promast 86*, PMI act 0.8 and PMI act hi M6P 0.9.
`COc1cc(-n2c(-c3ccccc3)n[nH]c2=S)c(OC)cc1Cl` gave WT yeast gro inh 10, Calpain2 inh 33, Lmaj promast 59*, PMI act 0.9 and PMI act hi M6P 0.9.
For COc1ccc(CNCCC2(C(C)C)CCOC(C)(C)C2)cc1 (stereo not drawn) the results were Rad51 HR inh -18 and Calpain2 inh -2.
`O=C(CCCO)N/N=C/c1ccccc1[N+](=O)[O-]` gave Rad51 HR inh 10, WT yeast gro inh 10, Calpain2 inh 22, Lmaj promast 12, PMI act 0.9 and PMI act hi M6P 0.9.
`O=C(CN1CCN(C2CCCCC2)CC1)Nc1ccc(Br)cc1` gave Rad51 HR inh 3, WT yeast gro inh -7, Calpain2 inh -19, Lmaj promast 88*, PMI act 1.3 and PMI act hi M6P 1.1.
For O=C(Nc1ccc(NC(=O)c2cccs2)c(Cl)c1)c1ccco1 the results were Rad51 HR inh 4, WT yeast gro inh -4, Calpain2 inh -16, Lmaj promast 59*, PMI act 1 and PMI act hi M6P 1.
CC(C)c1ccccc1-n1c(SCC(=O)N2CCc3ccccc3C2)nc2ccccc2c1=O was read as Rad51 HR inh 0, WT yeast gro inh 14, Calpain2 inh 0, Lmaj promast 42, PMI act 0.9 and PMI act hi M6P 1.
Cn1c(=O)c2c(nc(N/N=C/c3ccc(OC(=O)c4ccco4)cc3)n2Cc2ccccc2)n(C)c1=O was read as Rad51 HR inh 11, WT yeast gro inh 37, Calpain2 inh -2, Lmaj promast 61*, PMI act 1.1 and PMI act hi M6P 1.
For CCN(CC)CCc1c(C)[nH]c(C(=O)OCc2ccccc2)c1C the results were Rad51 HR inh 0, WT yeast gro inh -14, Calpain2 inh 58*, Lmaj promast 100*, PMI act 1 and PMI act hi M6P 1.
`COc1cc(CN(C2CCCCC2)S(=O)(=O)c2ccc(S(=O)(=O)N(C)C3CCCCC3)cc2)cc(OC)c1OC` gave Rad51 HR inh 1, WT yeast gro inh -12, Calpain2 inh -25, Lmaj promast 93*, PMI act 0.9 and PMI act hi M6P 1.
`COc1ccc2c(c1)CCc1c-2n[nH]c1C(=O)O` gave Rad51 HR inh 9, WT yeast gro inh 72*, Calpain2 inh -18, Lmaj promast 13, PMI act 0.9 and PMI act hi M6P 0.9.
Screening Cc1ccc(NCCC(=O)c2cccs2)cc1 returned Rad51 HR inh 5, WT yeast gro inh -10, Calpain2 inh -30, Lmaj promast 72*, PMI act 1 and PMI act hi M6P 0.8.
Screening O=S(=O)(NC1CCCCC1Sc1ncccn1)c1ccccc1 (stereo not drawn) returned Rad51 HR inh 0, WT yeast gro inh -17, Calpain2 inh 5, Lmaj promast 65*, PMI act 0.8 and PMI act hi M6P 1.
`Cc1cc(C)c(S(=O)(=O)n2c([N+](=O)[O-])cnc2C)c(C)c1` gave WT yeast gro inh -8, Calpain2 inh -9, Lmaj promast -3, PMI act 1.3 and PMI act hi M6P 1.4.
For CCc1nnc(NS(=O)(=O)c2ccc(NC(=O)/C=C/c3ccc(OC)cc3OC)cc2)s1 the results were Rad51 HR inh -49, WT yeast gro inh 6, Calpain2 inh -73, Lmaj promast -10, PMI act 0.9 and PMI act hi M6P 0.9.
`Cc1noc2ncnc(Sc3ccccc3Cl)c12` gave Rad51 HR inh -5, WT yeast gro inh 99*, Calpain2 inh -33, Lmaj promast 80*, PMI act 1.1 and PMI act hi M6P 1.1.
CC(C)NCC#CCOc1ccc(Cl)cc1 was read as Rad51 HR inh 9, WT yeast gro inh 18, Calpain2 inh -13, Lmaj promast 6, PMI act 1 and PMI act hi M6P 1.1.
For CC(C)CCn1c(=O)c2ccccc2n2c(CCl)nnc12 the results were Rad51 HR inh -6, WT yeast gro inh -7, Calpain2 inh 7, Lmaj promast 93*, PMI act 1.1 and PMI act hi M6P 1.1.
Cc1ccc(NC(=O)CC2=NC(=O)C(CC(=O)Nc3ccccc3C)S2)cc1 (stereo not drawn) was read as Rad51 HR inh -2, WT yeast gro inh -9, Calpain2 inh -103, Lmaj promast -1, PMI act 1 and PMI act hi M6P 1.1.
For CC1=CC2=NC(=O)/C(=C\c3cccn3CCOc3cc(C)cc(C)c3)C(=N)N2O1 the results were Rad51 HR inh 35, WT yeast gro inh 40, Calpain2 inh 88*, Lmaj promast 3, PMI act 0.9 and PMI act hi M6P 0.9.
Clc1nc2c(-c3ccccc3)nnn2c2ccccc12 was read as Rad51 HR inh 15 and Calpain2 inh -26.
COC(=O)c1c(C)nn(-c2ccc(F)c(Cl)c2)c1-c1cc(C)on1 was read as Rad51 HR inh -2 and Calpain2 inh 14.
